The values that follow come from ChEMBL document CHEMBL1944607, “7-Substituted-pyrrolo[3,2-d]pyrimidine-2,4-dione derivatives as antagonists of the transient receptor potential ankyrin 1 (TRPA1) channel: a promising approach for treating pain and inflammation” (Bioorg Med Chem, 2012).

Test [1] concerns the target T1, Transient receptor potential cation channel subfamily A member 1 (Homo sapiens, UniProt O75762). The test can be described thus: Antagonist activity at human TRPA1 expressed in human IMR90 cells assessed as inhibition of acrolein-induced calcium influx at 30 uM after 40 mins by fluorescence analysis. In kind it is functional, cell-based. The conditions noted are these: IMR-90. The gist of the method:
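IMR90 fetal lung fibroblasts, which constitutively express human TRPA1, were grown in DMEM with 10% FBS and 2 mM L-glutamine at 37 °C under 5% CO₂, then plated on glass coverslips to 60% confluence. Cells were loaded with Fura-2 AM for 40 min at 37 °C in HEPES buffer (pH 7.4, 0.1% BSA). Single-cell F340/F380 ratio was recorded during acrolein challenge in the presence of antagonist. %inhibition is mean ± SEM from ≥25 cells across three experiments; IC₅₀ (with CI) comes from a variable-slope sigmoidal fit.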

Test [2] concerns the target Transient receptor potential cation channel subfamily A member 1 (Rattus norvegicus) (UniProt Q6RI86). Put plainly: Antagonist activity at Sprague-Dawley rat TRPA1 expressed in rat DRG neurons assessed as inhibition of acrolein-induced calcium influx at 30 uM after 40 mins by fluorescence analysis. In kind it is functional. The gist of the method:
(§1)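 DRG neurons came from male Sprague–Dawley rats (100 g). Ganglia were digested in HBSS with collagenase 1A (2 mg/ml) and trypsin (1 mg/ml) for 35 min at 37 °C, dissociated through 23–25 G needles in medium with 10% FBS and 10% horse serum, then filtered and centrifuged. Neurons were loaded with Fura-2 AM for 40 min at 37 °C in HEPES buffer (pH 7.4). F340/F380 was recorded under acrolein with antagonist present. %inhibition is mean ± SEM from ≥20 neurons across three experiments; IC₅₀ comes from a variable-slope sigmoidal fit.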

Test [3] shares this target. Put plainly: Antagonist activity at Sprague-Dawley rat TRPA1 expressed in rat DRG neurons assessed as inhibition of acrolein-induced calcium influx at 3 uM after 40 mins by fluorescence analysis. In kind it is functional. The procedure, abridged: as §1
Test [4] deals with Transient receptor potential cation channel subfamily V member 1 (Rattus norvegicus) (UniProt O35433). The test can be described thus: Antagonist activity at Sprague-Dawley rat TRPV1 expressed in rat DRG neurons assessed as inhibition of capsaicin-induced calcium influx after 40 mins by fluorescence analysis. It counts as functional.
Transient receptor potential cation channel subfamily V member 1 (Rattus norvegicus), sequence (O35433 whole entry): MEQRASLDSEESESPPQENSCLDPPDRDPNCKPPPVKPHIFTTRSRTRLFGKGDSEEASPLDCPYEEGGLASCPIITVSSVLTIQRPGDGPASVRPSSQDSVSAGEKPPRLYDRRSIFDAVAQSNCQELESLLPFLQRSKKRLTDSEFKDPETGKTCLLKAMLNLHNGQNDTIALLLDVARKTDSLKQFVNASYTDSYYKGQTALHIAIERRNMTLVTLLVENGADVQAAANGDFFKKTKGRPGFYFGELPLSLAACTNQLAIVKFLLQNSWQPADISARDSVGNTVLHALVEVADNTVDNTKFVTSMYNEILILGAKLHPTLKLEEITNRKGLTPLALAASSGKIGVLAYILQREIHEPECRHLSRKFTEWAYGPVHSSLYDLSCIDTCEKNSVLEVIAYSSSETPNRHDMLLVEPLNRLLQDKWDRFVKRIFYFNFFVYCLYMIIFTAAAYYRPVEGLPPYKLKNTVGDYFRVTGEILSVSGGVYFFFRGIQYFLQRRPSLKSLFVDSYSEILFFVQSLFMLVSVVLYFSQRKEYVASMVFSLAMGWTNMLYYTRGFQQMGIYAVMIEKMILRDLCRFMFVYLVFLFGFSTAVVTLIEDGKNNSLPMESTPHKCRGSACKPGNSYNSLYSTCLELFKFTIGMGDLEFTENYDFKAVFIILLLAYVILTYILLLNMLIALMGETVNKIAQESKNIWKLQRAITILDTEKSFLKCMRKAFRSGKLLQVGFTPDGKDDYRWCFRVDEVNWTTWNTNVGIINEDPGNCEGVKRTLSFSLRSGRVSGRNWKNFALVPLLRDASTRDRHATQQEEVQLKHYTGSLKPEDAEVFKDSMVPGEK
Test [5] deals with T1, Transient receptor potential cation channel subfamily A member 1. Put plainly: Antagonist activity at human TRPA1 expressed in human IMR90 cells assessed as inhibition of acrolein-induced calcium influx at 3 uM after 40 mins by fluorescence analysis. The conditions noted are these: IMR-90. It counts as functional, cell-based.
In test [6] the target is Transient receptor potential cation channel subfamily A member 1 (Rattus norvegicus, UniProt Q6RI86). The test can be described thus: (§2) Antagonist activity at Sprague-Dawley rat TRPA1 expressed in rat DRG neurons assessed as inhibition of acrolein-induced calcium influx after 40 mins by fluorescence analysis. It counts as functional. The procedure, abridged: as §1
Transient receptor potential cation channel subfamily A member 1 (Rattus norvegicus, UniProt Q6RI86), sequence (Q6RI86 whole entry): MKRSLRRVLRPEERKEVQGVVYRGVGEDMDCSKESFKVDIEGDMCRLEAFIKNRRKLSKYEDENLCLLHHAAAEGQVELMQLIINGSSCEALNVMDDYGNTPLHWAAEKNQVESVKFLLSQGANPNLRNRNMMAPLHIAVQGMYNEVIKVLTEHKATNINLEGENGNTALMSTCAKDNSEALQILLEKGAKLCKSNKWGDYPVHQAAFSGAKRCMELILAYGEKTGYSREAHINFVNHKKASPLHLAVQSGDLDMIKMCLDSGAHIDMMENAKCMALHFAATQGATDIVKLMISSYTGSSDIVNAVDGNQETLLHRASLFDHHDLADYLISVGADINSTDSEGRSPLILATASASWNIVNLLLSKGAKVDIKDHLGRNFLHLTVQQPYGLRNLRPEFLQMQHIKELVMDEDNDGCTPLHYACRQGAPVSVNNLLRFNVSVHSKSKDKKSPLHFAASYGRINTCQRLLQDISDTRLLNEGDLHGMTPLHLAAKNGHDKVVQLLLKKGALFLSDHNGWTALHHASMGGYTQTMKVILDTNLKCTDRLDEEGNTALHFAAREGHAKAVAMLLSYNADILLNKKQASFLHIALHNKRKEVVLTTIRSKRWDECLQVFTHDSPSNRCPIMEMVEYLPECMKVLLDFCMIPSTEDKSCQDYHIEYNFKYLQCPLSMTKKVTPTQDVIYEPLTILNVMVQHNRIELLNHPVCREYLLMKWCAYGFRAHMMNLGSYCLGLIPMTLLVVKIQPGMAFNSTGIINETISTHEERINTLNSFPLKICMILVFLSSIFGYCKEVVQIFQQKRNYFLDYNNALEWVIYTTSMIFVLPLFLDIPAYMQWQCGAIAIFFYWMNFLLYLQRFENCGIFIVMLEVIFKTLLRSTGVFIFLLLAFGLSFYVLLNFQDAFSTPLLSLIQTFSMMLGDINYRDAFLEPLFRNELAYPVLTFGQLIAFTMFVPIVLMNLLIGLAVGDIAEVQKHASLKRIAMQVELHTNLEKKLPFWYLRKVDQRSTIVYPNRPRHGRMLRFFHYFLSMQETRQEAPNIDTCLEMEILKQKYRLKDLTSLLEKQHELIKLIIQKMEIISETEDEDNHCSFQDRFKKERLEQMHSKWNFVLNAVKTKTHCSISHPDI
Test [7] deals with T1, Transient receptor potential cation channel subfamily A member 1. The test can be described thus: Antagonist activity at human TRPA1 expressed in human IMR90 cells assessed as inhibition of acrolein-induced calcium influx after 40 mins by fluorescence analysis.
The target is the same in test [8]. The test can be described thus: Antagonist activity at human TRPA1 expressed in CHO cells assessed as inhibition of calcium influx. It counts as functional, cell-based.
Test [9] shares this target. Conditions: IMR-90, 1 uM.
Test [10] has as its target Transient receptor potential cation channel subfamily A member 1 (Rattus norvegicus) (UniProt Q6RI86). The test is described as §2. It counts as functional. The gist of the method:
as §1

Activity calls are given as the source filed them. The rule behind the calls is not given here. Bounds are passed on as bounds.

T1 sequence (O75762 whole entry): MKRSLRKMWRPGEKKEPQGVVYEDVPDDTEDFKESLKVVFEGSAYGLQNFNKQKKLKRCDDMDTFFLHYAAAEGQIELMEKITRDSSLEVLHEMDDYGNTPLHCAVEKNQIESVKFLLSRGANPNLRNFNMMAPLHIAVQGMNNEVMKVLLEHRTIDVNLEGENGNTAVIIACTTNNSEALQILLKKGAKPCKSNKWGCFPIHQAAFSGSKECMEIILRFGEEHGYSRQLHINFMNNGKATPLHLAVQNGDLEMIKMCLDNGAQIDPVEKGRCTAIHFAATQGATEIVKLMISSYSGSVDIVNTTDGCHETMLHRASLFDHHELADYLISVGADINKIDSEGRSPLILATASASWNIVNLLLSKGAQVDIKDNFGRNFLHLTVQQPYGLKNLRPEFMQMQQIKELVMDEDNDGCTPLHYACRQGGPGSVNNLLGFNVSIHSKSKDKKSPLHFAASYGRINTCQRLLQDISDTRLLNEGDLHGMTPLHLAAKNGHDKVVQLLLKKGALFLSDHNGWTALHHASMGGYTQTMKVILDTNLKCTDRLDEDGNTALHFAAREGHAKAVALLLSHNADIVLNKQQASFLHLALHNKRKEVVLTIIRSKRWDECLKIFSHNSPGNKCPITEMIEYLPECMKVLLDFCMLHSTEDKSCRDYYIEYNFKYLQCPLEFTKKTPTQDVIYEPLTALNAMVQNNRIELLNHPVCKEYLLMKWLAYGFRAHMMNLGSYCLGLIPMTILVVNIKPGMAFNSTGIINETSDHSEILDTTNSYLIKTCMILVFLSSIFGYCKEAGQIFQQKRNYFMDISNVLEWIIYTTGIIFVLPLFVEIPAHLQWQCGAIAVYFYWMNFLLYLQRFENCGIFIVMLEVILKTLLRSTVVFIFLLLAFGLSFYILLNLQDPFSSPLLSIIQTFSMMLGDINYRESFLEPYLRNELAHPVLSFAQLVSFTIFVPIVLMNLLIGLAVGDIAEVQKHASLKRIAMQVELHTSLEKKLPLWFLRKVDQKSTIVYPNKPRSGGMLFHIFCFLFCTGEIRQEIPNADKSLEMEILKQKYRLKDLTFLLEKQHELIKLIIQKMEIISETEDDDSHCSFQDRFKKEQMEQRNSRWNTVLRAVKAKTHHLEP
Transient receptor potential cation channel subfamily A member 1 (Rattus norvegicus), sequence (Q6RI86 whole entry): as the sequence (Q6RI86 whole entry) above

For the compound `CCN(CC)S(=O)(=O)c1ccc(NC(=O)Cn2ccc3c2c(=O)n(C)c(=O)n3C)cc1`, the inhibition (in general, how much of the control response was suppressed) in [1] is below 50%.
Regarding `Cn1c(=O)c2c(ccn2CC(=O)Nc2ccc(F)cc2F)n(C)c1=O`, the inhibition in test [1] was below 50%.
With `Cn1c(=O)c2c(ccn2CC(=O)NCCCc2ccccc2)n(C)c1=O`, the inhibition in test [1] is below 50%.
Regarding `Cn1c(=O)c2c(ccn2CC(=O)NCc2ccccc2)n(C)c1=O`, the inhibition in test [1] is below 50%.
The same measure, in the same setting: next, `Cn1c(=O)c2c(ccn2CC(=O)Nc2ccc(F)c(F)c2)n(C)c1=O`: below 50%.
Turning to `Cn1c(=O)c2c(ccn2CC(=O)Nc2nc(-c3ccc(C(F)(F)F)cc3)cs2)n(C)c1=O`, the values for the inhibition in test [2] and in test [3] were 80.2% and 58.3%, respectively.
As to `Cn1c(=O)c2c(ccn2CC(=O)Nc2ccc(C3CCCCC3)cc2)n(C)c1=O`, the inhibition in [1] was below 50%.
In the case of `CC(C)c1ccc(NC(=O)Cn2cnc3c2c(=O)n(C)c(=O)n3C)cc1`, the inhibition in [2] turned out to be 99.8%; in [3], 80.7%; in test [5], 73.2%; in [1] it was 97.5%. Besides, the inhibition entry in [4] is “inactive”. For the same compound, the IC50 – broadly, the concentration that inhibits the measured activity by half – in test [6] was 2100 nM.
Take `CC(C)c1ccc(NC(=O)Cn2ccc3c2c(=O)n(C)c(=O)n3C)cc1`: the inhibition in [1] is below 50%.
Take `Cn1c(=O)c2c(ccn2CC(=O)Nc2ccc(N3CCOCC3)cc2)n(C)c1=O`: the inhibition in test [1] is below 50%.
On to `Cn1c(=O)c2c(ccn2CC(=O)Nc2nc(-c3ccccc3)cs2)n(C)c1=O`, for which the inhibition in [1] was below 50%.
With `Cn1c(=O)c2c(ccn2CC(=O)Nc2ccc(C(C)(C)C)cc2)n(C)c1=O`, the inhibition came out at 95.8% in test [2] and 10.7% in [3].
Consider `Cn1c(=O)c2c(ccn2CC(=O)NCCc2ccccc2)n(C)c1=O`, for which the inhibition in test [1] is below 50%.
Turning to `Cn1c(=O)c2c(ccn2CC(=O)Nc2nc(-c3ccc(F)cc3)cs2)n(C)c1=O`, the inhibition in test [2] was 99.2%; in [3] it was 3.6%; in [5], 47.9%; in [1], 82.8%. The IC50 in [7] was found to be 4100 nM.
On to `CN(C(=O)Cn1ccc2c1c(=O)n(C)c(=O)n2C)c1ccc(F)cc1`, for which the inhibition in test [1] was below 50%.
On to `CCCCc1ccc(NC(=O)Cn2ccc3c2c(=O)n(C)c(=O)n3C)cc1`, for which the inhibition in test [2] was found to be 97.1%; in [3], 94.4%; in test [5], 93.5%; in test [1] it was 99%. Moreover, in test [7], the IC50 turned out to be 1100 nM.
For `COc1ccc(NC(=O)Cn2ccc3c2c(=O)n(C)c(=O)n3C)cc1`, the inhibition in [1] was below 50%.
Take `CC(=C\c1ccc(Cl)cc1)/C(C)=N/O` [AP18 5]: the inhibition in test [2] is 90.1%; in test [3], 45.2%; in [5], 69.1%; in test [1], 98.9%. Moreover, the inhibition result in [4] is “inactive”. The half-maximal inhibitory concentration (IC50) is 2200 nM in test [7] and 3400 nM in test [6].
As to `Cn1c(=O)c2c(ccn2CC(=O)Nc2ccc(OC(F)(F)F)cc2)n(C)c1=O`, the inhibition in test [2] came to 99.5%; in test [3], 36.8%.
`CCCCCCc1ccc(NC(=O)Cn2ccc3c2c(=O)n(C)c(=O)n3C)cc1`: the inhibition in [2] was 93.3%; in test [3], 35.5%.
With `CCCCCCc1ccc(-c2csc(NC(=O)Cn3ccc4c3c(=O)n(C)c(=O)n4C)n2)cc1`, the inhibition in test [2] stood at 99.4%; in test [3], 92.4%.
Turning to `Cn1c(=O)c2c(ccn2CC(=O)Nc2ccc(I)cc2)n(C)c1=O`, the inhibition in test [2] stood at 85.4%; in test [3] it was 12.4%.
For `Cc1ccc(CNC(=O)Cn2ccc3c2c(=O)n(C)c(=O)n3C)cc1`, the inhibition in test [1] was below 50%.
Regarding `Cn1c(=O)c2c(ccn2CC(=O)Nc2cccc(I)c2)n(C)c1=O`, the inhibition in [1] is below 50%.
For the compound `Cn1c(=O)c2c(ccn2CC(=O)Nc2nc(-c3ccc(I)cc3)cs2)n(C)c1=O`, in test [1], the inhibition was below 50%.
Turning to `COc1cccc(C2NC(=S)NC3=C2C(=O)c2ccccc23)c1` (centres undefined), the inhibition in [2] was 99.5%; in test [3], 40.2%; in [5], 83.1%; in test [1], 98.8%. For the same compound, the IC50 in test [8] is 128 nM; in test [7], 1500 nM; in test [6], 3400 nM. Besides, the inhibition result in test [4] was “inactive”.
Regarding `Cn1c(=O)c2c(ccn2CC(=O)Nc2ccc(C(F)(F)F)cc2)n(C)c1=O`, the inhibition in [2] was 99.7%; in test [9], 88.7%; in test [3] it was 58.8%; in [5], 99%; in test [1], 99.1%; in [10], “Dose-dependent effect”. Further, in test [4], the inhibition entry was “inactive”. Also, the IC50 was 400 nM in test [7] and 2800 nM in [6].
With `Cn1c(=O)c2c(ccn2CC(=O)Nc2ccc(S(=O)(=O)NCc3ccccc3)cc2)n(C)c1=O`, the inhibition in test [1] is below 50%.
For `Cn1c(=O)c2c(ccn2CC(=O)Nc2nc(-c3ccc(F)c(C(F)(F)F)c3)cs2)n(C)c1=O`, the inhibition in test [2] was 99.6%; in [3], 80.6%; in [5], 76.1%; in test [1], 99.3%; in test [10], “Dose-dependent effect”. Further, in test [4], the inhibition entry was “inactive”. The IC50 in test [7] and in test [6] was 1300 nM throughout.
On to `Cn1c(=O)c2c(ccn2CC(=O)NC23CC4CC(CC(C4)C2)C3)n(C)c1=O`, for which the inhibition in test [1] is below 50%.
For the compound `Cn1c(=O)c2c(ccn2CC(=O)Nc2ccc(SC(F)(F)F)cc2)n(C)c1=O`, the inhibition in [1] is below 50%.
Turning to `Cn1c(=O)c2c(ccn2CC(=O)Nc2ccc(Cl)cc2)n(C)c1=O`, in test [1], the inhibition was below 50%.
